From ChEMBL document CHEMBL3351450 (Bioorg Med Chem, 2014) come the findings set out here.

Data set [1] can be described thus: Metabolic stability in human liver S9 fraction assessed as compound remaining at 1 uM after 5 mins by LC-MS/MS analysis. In kind it is ADME, subcellular. The conditions noted are these: read-out: Stability.
Data set [2] in a line: Metabolic stability in human liver S9 fraction assessed as compound remaining at 1 uM after 15 mins by LC-MS/MS analysis. The class given is ADME, subcellular. The following applies: read-out: Stability.
Another data set deals with Liver. Put plainly: Intrinsic clearance in human liver S9 fraction. The class given is ADME, subcellular.
The nature of data set [3]: Cmax in Sprague-Dawley rat at 30 mg/kg, po. The class given is ADME, organism-based. Set-up: dose 30 mg/kg, route oral. The following applies: in vivo. In outline:
(§1)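 Male SD rats, 3 per route. Oral dose given by gavage as a suspension in 0.5% Tween 80 (w/v). IV dose given via the femoral vein in DMSO/PEG-400/saline (5:65:30). Tail-vein blood drawn over 24 h and centrifuged to plasma. Parent and metabolite measured by LC–MS/MS.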

Data set [4] can be described thus: Cmax in Sprague-Dawley rat at 3 mg/kg, iv. In kind it is ADME, organism-based. Details: dose 3 mg/kg, route intravenous. The following applies: in vivo. In outline:
as §1

Data set [5] can be described thus: Tmax in Sprague-Dawley rat at 30 mg/kg, po. The class given is ADME, organism-based. The conditions noted are these: in vivo. Set-up: dose 30 mg/kg, route oral. In outline:
(§2)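 Male SD rats, three per route. Oral gavage of a suspension in 0.5% Tween 80 (30 mg/kg). IV via femoral vein in DMSO/PEG-400/saline 5:65:30 (3 mg/kg). Tail-vein blood sampled over 24 h. Plasma stored at -20 °C and analysed by LC–MS/MS for parent and metabolite. Values reported as mean ± SD of three rats.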

Data set [6] in a line: Tmax in Sprague-Dawley rat at 3 mg/kg, iv. Set-up: dose 3 mg/kg, route intravenous. The class given is ADME, organism-based. The conditions noted are these: in vivo. Put shortly: as §2
Data set [7] can be described thus: Half life in Sprague-Dawley rat at 30 mg/kg, po. The class given is ADME, organism-based. Set-up: dose 30 mg/kg, route oral. The conditions noted are these: in vivo. Put shortly: as §1
A short description of data set [8]: Half life in Sprague-Dawley rat at 3 mg/kg, iv. The following applies: in vivo. Details: dose 3 mg/kg, route intravenous. The class given is ADME, organism-based. Put shortly:
as §1

Data set [9] in a line: AUC (0 to infinity) in Sprague-Dawley rat at 30 mg/kg, po. The class given is ADME, organism-based. Set-up: time infinity, dose 30 mg/kg, route oral. The conditions noted are these: plasma. Put shortly: as §1
Data set [10] is described as follows: AUC (0 to infinity) in Sprague-Dawley rat at 3 mg/kg, iv. The class given is ADME, organism-based. Details: dose 3 mg/kg, route intravenous, time infinity. The conditions noted are these: plasma. Put shortly:
as §1

Data set [11] in a line: Oral bioavailability in Sprague-Dawley rat at 30 mg/kg. The class given is ADME, organism-based. The following applies: in vivo. In outline: as §2

With `Cn1nc(NC(=O)Cc2ccccc2)c(-c2ccncc2)c1-c1ccc(F)cc1`, the remaining at 5 min, 1 µM in data set [1] was 84.4%. The remaining at 0.25 h, 1 µM in data set [2] is 65%. For the same molecule, the CLint with Liver worked out at 68.1 µL/min/mg.

As for `Cc1ccc(C)c(CC(=O)Nc2onc(-c3ccc(F)cc3)c2-c2ccncn2)c1`, the remaining at 5 min, 1 µM in data set [1] turned out to be 53.9%.

Regarding `O=C(CCCc1ccccc1)Nc1onc(-c2ccc(F)cc2)c1-c1ccncc1`, in data set [1], the remaining at 5 min, 1 µM was found to be 50.7%. Besides, the remaining at 0.25 h, 1 µM in data set [2] came out at 28.5%. In the data set on Liver, this molecule showed a CLint of 272 µL/min/mg.

On to `Cc1cccc(-c2noc(NC(=O)Cc3ccccc3Cl)c2-c2ccncn2)c1`, for which the remaining at 5 min, 1 µM in data set [1] was 21.2%.

On to `O=C(CCc1ccccc1)Nc1onc(-c2ccc(F)cc2)c1-c1ccncc1`, for which, in [1], the remaining at 5 min, 1 µM stood at 32.1%. The remaining at 0.25 h, 1 µM in data set [2] came out at 27.9%. The molecule also registered a CLint with Liver of 455 µL/min/mg.

As for `O=C(Cc1ccccc1Cl)Nc1onc(-c2ccc(F)cc2)c1-c1ccncn1`, in data set [1], the remaining at 5 min, 1 µM worked out at 5.8%.

As to `O=C(Nc1onc(-c2ccc(F)cc2)c1-c1ccncc1)c1ccccc1`, the remaining at 5 min, 1 µM in [1] is 39.6%. The remaining at 0.25 h, 1 µM in data set [2] was 10.9%.

As to `Cc1cc(-c2noc(NC(=O)Cc3ccccc3C)c2-c2ccncn2)ccc1F`, the remaining at 5 min, 1 µM in [1] came out at 52.6%.

By Cmax is commonly meant the maximum level reached in the sampled fluid or tissue. For orientation: Tmax means the time at which the peak concentration occurs. For orientation: half-life means how long it takes for the measured level to halve. The AUC(0-inf) is the area under the concentration-time curve extrapolated to infinity. The low end stands for less exposure, the high end for more exposure. On to `Nc1onc(-c2ccc(F)cc2)c1-c1ccncn1`, for which the Cmax in data set [3] amounted to 136 ng/mL; in data set [4], 744 ng/mL. Besides, the Tmax stood at 200 min in [5] and 30 min in [6]. For the same molecule, the values for the half-life in [7] and in data set [8] were 58.8 min and 25.7 min, respectively. Moreover, the AUC(0-inf) in data set [9] was 760 ng·h/mL; in data set [10] it was 924 ng·h/mL.

With `Fc1ccc(-c2n[nH]c(CCCc3ccccc3)c2-c2ccncc2)cc1`, the remaining at 5 min, 1 µM in [1] stood at 81.5%. Besides, the remaining at 0.25 h, 1 µM in data set [2] came to 50.3%. In addition, in the data set with Liver, the CLint is 81.8 µL/min/mg.

Regarding `O=C(Cc1ccccc1)Nc1onc(-c2ccc(F)cc2)c1-c1ccncc1`, the remaining at 5 min, 1 µM in data set [1] worked out at 79.7%. Also, the remaining at 0.25 h, 1 µM in data set [2] turned out to be 64.3%. In the data set with Liver, this molecule came in with a CLint of 91 µL/min/mg.

`O=C(Cc1ccccc1)Nc1[nH]nc(-c2ccc(F)cc2)c1-c1ccncc1`: the remaining at 5 min, 1 µM in data set [1] worked out at 90.4%. In addition, the remaining at 0.25 h, 1 µM in data set [2] amounted to 86.2%. Moreover, the CLint in the data set with Liver amounted to 40.6 µL/min/mg.

Turning to `CC(=O)Nc1onc(-c2ccc(F)cc2)c1-c1ccncc1`, the remaining at 5 min, 1 µM in data set [1] was 92.4%. Also, the remaining at 0.25 h, 1 µM in data set [2] came to 82.5%. Besides, in the data set with Liver, the CLint worked out at 31.6 µL/min/mg.

In the case of `O=C(Cc1ccccc1Cl)Nc1onc(-c2ccc(Cl)cc2)c1-c1ccncn1`, the remaining at 5 min, 1 µM in data set [1] is 96.6%.

For the molecule `O=C(Cc1ccccc1)Nc1onc(-c2ccc(F)cc2)c1-c1ccncn1`, the remaining at 5 min, 1 µM in [1] was determined as 5.6%.

On to `O=C(Cc1ccccc1F)Nc1onc(-c2ccc(F)cc2)c1-c1ccncn1`, for which, in data set [1], the remaining at 5 min, 1 µM is 10%.

The term bioavailability denotes dose-corrected exposure relative to a reference, in per cent. A low value points to poor availability. `O=C(Cc1c(F)cccc1Cl)Nc1onc(-c2ccc(F)cc2)c1-c1ccncn1`: the Cmax in data set [3] was found to be 0.88 ng/mL; in [4], 363 ng/mL. Also, the values for the time of peak concentration (Tmax) in [5] and in [6] were 200 min and 4.8 min, respectively. The half-life is 1120 min in data set [7] and 28.4 min in [8]. Besides, the AUC(0-inf) in data set [9] came to 23.7 ng·h/mL; in data set [10] it was 505 ng·h/mL. The molecule also gave a bioavailability in data set [11] below 1%. In [1], the remaining at 5 min, 1 µM amounted to 16.1%.

Consider `O=C(Cc1ccccc1Cl)Nc1onc(-c2ccc(F)cc2F)c1-c1ccncn1`, for which the remaining at 5 min, 1 µM in data set [1] stood at 20.4%.
